Test results published in ChEMBL document CHEMBL1629583, “Establishment of in vitro susceptibility testing methodologies and comparative activities of piperacillin in combination with the penem {beta}-lactamase inhibitor BLI-489” (2009).
Values after ≈ are worked out from the molar mass of the structure shown.

Key:
Type in all cases: functional
Enterococcus faecalis [1] = test: Antimicrobial activity against vancomycin-resistant Enterococcus faecalis clinical isolate after 18 to 22 hrs by broth microdilution method in presence of beta-lactamase inhibitor Tazobactam
Outline: (§1)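 CLSI broth microdilution in Mueller-Hinton II broth. Antibiotic in serial dilution with the β-lactamase inhibitor held at a constant 4 μg/ml. Inoculum 10^5 CFU/ml. Incubated 18 to 22 h at 35°C in ambient air.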

Enterococcus faecalis [2] = test: Antimicrobial activity against vancomycin-resistant Enterococcus faecalis clinical isolate after 18 to 22 hrs by broth microdilution method in presence of beta-lactamase inhibitor BLI-489; outline: as §1
Klebsiella pneumoniae [3] = test: Antimicrobial activity against Klebsiella pneumoniae clinical isolate after 18 to 22 hrs by broth microdilution method in presence of beta-lactamase inhibitor BLI-489
Outline: (§2)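 CLSI broth microdilution in Mueller-Hinton II broth. Serial dilutions of piperacillin were tested with BLI-489 held at a constant 4 μg/ml. Inoculum was 10^5 CFU/ml. Plates were incubated 18 to 22 h at 35°C in ambient air. MIC was the lowest concentration giving complete growth inhibition by unaided eye.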

Enterococcus faecalis [4] = test: Antimicrobial activity against Enterococcus faecalis clinical isolate after 18 to 22 hrs by broth microdilution method in presence of beta-lactamase inhibitor Tazobactam; outline: as §1
[5] = tested on: Bacteroides thetaiotaomicron; test: Antimicrobial activity against Bacteroides thetaiotaomicron clinical isolate after 18 to 22 hrs by broth microdilution method
Haemophilus influenzae = test: Antimicrobial activity against beta-lactamase-negative Haemophilus influenzae clinical isolate after 18 to 22 hrs by broth microdilution method in presence of beta-lactamase inhibitor Tazobactam
Outline: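 […] was used for CLSI broth microdilution with piperacillin-tazobactam. Inoculum was 10^5 CFU/ml, incubated 18 to 22 h at 35°C in ambient air. MIC was the lowest concentration with no growth visible to the unaided eye.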

Streptococcus pneumoniae [6] = test: Antimicrobial activity against penicillin-intermediate Streptococcus pneumoniae clinical isolate after 18 to 22 hrs by broth microdilution method in presence of beta-lactamase inhibitor BLI-489
Outline: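 Streptococci were tested by CLSI broth microdilution in Mueller-Hinton II broth plus 5% lysed horse blood. Piperacillin was serially diluted with BLI-489 fixed at a constant 4 μg/ml. Inoculum was 10^5 CFU/ml, with 18 to 22 h at 35°C in ambient air. MIC was the lowest concentration completely inhibiting growth by eye.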

[7] = tested on: Staphylococcus epidermidis; test: Antimicrobial activity against methicillin-susceptible Staphylococcus epidermidis clinical isolate after 18 to 22 hrs by broth microdilution method in presence of beta-lactamase inhibitor BLI-489
Outline: (§3)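 Piperacillin serially diluted with BLI-489 held at a constant 4 μg/ml, by CLSI broth microdilution in Mueller-Hinton II broth. Inoculum was 10^5 CFU/ml. Plates were incubated 18 to 22 h at 35°C in ambient air. MIC was the lowest concentration completely inhibiting growth seen by the unaided eye.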

[8] = tested on: Peptostreptococcus anaerobius; test: Antimicrobial activity against Peptostreptococcus anaerobius clinical isolate after 18 to 22 hrs by broth microdilution method in presence of beta-lactamase inhibitor Tazobactam
Bacteroides uniformis = test: Antimicrobial activity against Bacteroides uniformis clinical isolate after 18 to 22 hrs by broth microdilution method
Klebsiella pneumoniae [9] = test: Antimicrobial activity against AmpC- producing Klebsiella pneumoniae clinical isolate after 18 to 22 hrs by broth microdilution method in presence of beta-lactamase inhibitor Tazobactam
Outline: (§4)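 Piperacillin-tazobactam was tested on recent clinical isolates by CLSI broth microdilution in Mueller-Hinton II broth, with tazobactam at constant 4 μg/ml. Wells held 10^5 CFU/ml and were incubated 18 to 22 h at 35°C in ambient air. MIC was the lowest concentration with no growth visible to the unaided eye.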

Burkholderia cepacia = test: Antimicrobial activity against Burkholderia cepacia clinical isolate after 18 to 22 hrs by broth microdilution method in presence of beta-lactamase inhibitor Tazobactam; outline: as §4
Enterococcus faecium = test: Antimicrobial activity against vancomycin-resistant Enterococcus faecium clinical isolate after 18 to 22 hrs by broth microdilution method in presence of beta-lactamase inhibitor BLI-489; outline: as §1
Klebsiella aerogenes = test: Antimicrobial activity against Enterobacter aerogenes clinical isolate after 18 to 22 hrs by broth microdilution method in presence of beta-lactamase inhibitor BLI-489
Outline: (§5)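 CLSI broth microdilution in Mueller-Hinton II broth. Piperacillin serial dilutions were combined with BLI-489 held constant at 4 μg/ml. Inoculum was 10^5 CFU/ml. Plates were incubated 18 to 22 h at 35°C in ambient air. MIC was the lowest concentration completely inhibiting growth seen by the unaided eye. Piperacillin-tazobactam interpretive criteria were applied.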

Enterobacter cloacae = test: Antimicrobial activity against Enterobacter cloacae clinical isolate after 18 to 22 hrs by broth microdilution method in presence of beta-lactamase inhibitor BLI-489; outline: as §5
Parvimonas micra = test: Antimicrobial activity against Peptostreptococcus micros clinical isolate after 18 to 22 hrs by broth microdilution method
Staphylococcus aureus = test: Antimicrobial activity against methicillin-susceptible Staphylococcus aureus clinical isolate after 18 to 22 hrs by broth microdilution method in presence of beta-lactamase inhibitor BLI-489; outline: as §3
Acinetobacter johnsonii = test: Antimicrobial activity against Acinetobacter johnsonii clinical isolate after 18 to 22 hrs by broth microdilution method in presence of beta-lactamase inhibitor BLI-489; outline: as §5
Morganella morganii = test: Antimicrobial activity against Morganella morganii clinical isolate after 18 to 22 hrs by broth microdilution method in presence of beta-lactamase inhibitor BLI-489; outline: as §2
Providencia rettgeri = test: Antimicrobial activity against Providencia rettgeri clinical isolate after 18 to 22 hrs by broth microdilution method in presence of beta-lactamase inhibitor BLI-489; outline: as §2
Streptococcus pneumoniae [10] = test: Antimicrobial activity against penicillin-intermediate Streptococcus pneumoniae clinical isolate after 18 to 22 hrs by broth microdilution method in presence of beta-lactamase inhibitor Tazobactam
Outline: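 Broth microdilution per CLSI in Mueller-Hinton II broth supplemented with 5% lysed horse blood, using serial dilutions of piperacillin-tazobactam. Inoculum was 10^5 CFU/ml. Incubation was 18 to 22 h at 35°C in ambient air. MIC was the lowest concentration with no growth visible to the unaided eye.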

Enterococcus faecalis [11] = test: Antimicrobial activity against Enterococcus faecalis clinical isolate after 18 to 22 hrs by broth microdilution method in presence of beta-lactamase inhibitor BLI-489; outline: as §5

## CCN1CCN(C(=O)N[C@@H](C(=O)N[C@@H]2C(=O)N3[C@@H]2SC(C)(C)[C@@H]3C(=O)O)c2ccccc2)C(=O)C1=O [PIPERACILLIN]
Enterococcus faecalis [1]
  MIC50: 2 µg/mL
  MIC90: > 128 µg/mL
Enterococcus faecalis [2]
  MIC: 2 µg/mL
  MIC50: 2 µg/mL
  MIC90: 64 µg/mL
Klebsiella pneumoniae [3]
  MIC50: 2 µg/mL
  MIC90: 8 µg/mL
Enterococcus faecalis [4]
  MIC: 2 µg/mL
  MIC50: 2 µg/mL
  MIC90: 4 µg/mL
[5]
  MIC50: 32 µg/mL (≈ 61.8 µM)
  MIC90: > 128 µg/mL
Haemophilus influenzae
  MIC50: 0.008 µg/mL
  MIC90: 0.03 µg/mL
Streptococcus pneumoniae [6]
  MIC50: 0.25 µg/mL
  MIC90: 1 µg/mL
[7]
  MIC: ≤ 0.004 µg/mL
  MIC50: ≤ 0.004 µg/mL
  MIC90: ≤ 0.004 µg/mL
[8]
  MIC: ≤ 0.015 µg/mL
  MIC50: ≤ 0.015 µg/mL
  MIC90: ≤ 0.015 µg/mL
Bacteroides uniformis
  MIC50: 16 µg/mL (≈ 30.9 µM)
  MIC90: 32 µg/mL (≈ 61.8 µM)
Klebsiella pneumoniae [9]
  MIC50: 32 µg/mL
  MIC90: > 128 µg/mL
Burkholderia cepacia
  MIC50: 4 µg/mL
  MIC90: 64 µg/mL
Enterococcus faecium
  MIC50: > 128 µg/mL
Klebsiella aerogenes
  MIC50: 2 µg/mL
  MIC90: 64 µg/mL
Enterobacter cloacae
  MIC50: 2 µg/mL
  MIC90: 16 µg/mL
Parvimonas micra
  MIC50: 0.12 µg/mL (≈ 0.232 µM)
  MIC90: 0.25 µg/mL (≈ 0.483 µM)
Staphylococcus aureus
  MIC50: 0.25 µg/mL
  MIC90: 0.5 µg/mL
Acinetobacter johnsonii
  MIC50: 4 µg/mL
  MIC90: 16 µg/mL
Morganella morganii
  MIC50: 0.25 µg/mL
  MIC90: 1 µg/mL
Providencia rettgeri
  MIC50: 1 µg/mL
  MIC90: 8 µg/mL
Streptococcus pneumoniae [10]
  MIC50: 0.5 µg/mL
  MIC90: 1 µg/mL
Enterococcus faecalis [11]
  MIC50: 2 µg/mL
  MIC90: 4 µg/mL
